Reference: ChEMBL document CHEMBL1124521, “Effect of structural modifications in the C7-C11 region of the retinoid skeleton on biological activity in a series of aromatic retinoids” (1989)

Key:
Oryctolagus cuniculus [1] = species on record: Oryctolagus cuniculus; assay: Percentage inhibition of cholesterol-3-sulfate activity rabbit at 10 nM.; format: functional; parameters: scale not given: the % may be the effect or the level left
Summary of the method: (§1)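 Rabbit tracheal epithelial cells in supplemented Ham's F12, given retinoid (0.1 or 10 nM) in Me₂SO from day 5 for 5 days. Cells were labeled 22 h with 25 μCi/mL Na₂³⁵SO₄, trypsinized, and extracted with CHCl₃/MeOH. Inhibition of ³⁵SO₄ incorporation into cholesterol 3-sulfate was measured relative to control.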

Oryctolagus cuniculus [2] = species on record: Oryctolagus cuniculus; assay: Percentage inhibition of Transglutaminase activity in rabbit at 10 nM.
Summary of the method: (§2)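 Rabbit tracheal epithelial cells on fibronectin/BSA/vitrogen-coated dishes in supplemented Ham's F12, treated with retinoid in Me₂SO from day 5 for 5 days. Cells were sonicated in PBS with 10 mM dithiothreitol, and transglutaminase activity was measured as [³H]putrescine incorporation into casein, in triplicate.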

[3] = (§3) Inhibition of binding of [3H]all-trans-retinoic acid to cellular retinoic acid binding protein at 3 uM compound concentration, in rat; parameters: scale not given: the % may be the effect or the level left
Summary of the method: (§4)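 CRABP partially purified from rat testis. Competition of 3 μM retinoid with [³H]-all-trans-retinoic acid, bound ligand separated by Sephadex G-25 gel filtration on 2-mL columns. Triplicate measurements.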

[4] = target: Ornithine decarboxylase (Mus musculus) (UniProt P00860); assay: Inhibitory effect of compound on the induction of ornithine decarboxylase in CD-1 mouse.
Ornithine decarboxylase (Mus musculus), sequence (P00860 whole entry, looked up): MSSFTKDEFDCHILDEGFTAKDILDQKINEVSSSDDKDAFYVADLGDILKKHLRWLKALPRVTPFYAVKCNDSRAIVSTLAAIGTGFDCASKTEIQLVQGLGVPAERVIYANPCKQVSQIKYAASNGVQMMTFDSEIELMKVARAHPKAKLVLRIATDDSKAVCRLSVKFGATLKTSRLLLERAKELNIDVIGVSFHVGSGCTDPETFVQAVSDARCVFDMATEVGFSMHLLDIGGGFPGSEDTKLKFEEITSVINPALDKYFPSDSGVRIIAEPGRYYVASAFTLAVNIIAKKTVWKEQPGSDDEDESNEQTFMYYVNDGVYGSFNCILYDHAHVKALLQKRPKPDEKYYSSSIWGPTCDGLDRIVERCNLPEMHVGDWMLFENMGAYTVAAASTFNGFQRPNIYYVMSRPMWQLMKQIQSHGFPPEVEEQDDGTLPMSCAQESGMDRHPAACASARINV

F9 [5] = assay: Ability to displace [3H]all-trans-retinoic acid from F9 embryonal carcinoma cells, was assessed in a F9 laminin release assay; format: functional; conditions: Mus musculus, F9, 96 h; read-out: ED50 (the source's name)
[6] = Inhibitory dose against tracheal organ culture reversal of keratinization; format: functional; conditions: Cricetulus griseus, Trachea; read-out: ID50 (the source's name)
Summary of the method: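 Retinoid-deficient hamster tracheas in organ culture, scored for reversal of keratinization. At least six cultures per retinoid concentration; ID50 by polynomial interpolation.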

Oryctolagus cuniculus [7] = species on record: Oryctolagus cuniculus; assay: cross-linked envelope inhibition assay was performed at 10 nM compound concentration; format: functional; parameters: scale not given: the % may be the effect or the level left
Summary of the method: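 Rabbit tracheal epithelial cells exposed to 1 × 10⁻⁸ M retinoid from day 6 of culture. Cross-linked envelope formation was determined on day 12, in triplicate.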

Oryctolagus cuniculus [8] = species on record: Oryctolagus cuniculus; assay: Percentage inhibition of cholesterol-3-sulfate activity in rabbit at 0.1 nM.; format: functional; summary of the method: as §1
F9 [9] = assay: Ability to displace 3 uM retinoid and [3H]all-trans-retinoic acid in F9 embryonal carcinoma cells using F9 Plasminogen Activator releasing assay; format: functional; conditions: Mus musculus, F9, 4 days; read-out: ED50 (the source's name)
[10] = target: Cellular retinoic acid-binding protein 1 (Gallus gallus) (UniProt P40220); assay: Concentration of compound required to inhibit binding of 2.5 uM [3H]all-trans-retinoic acid by 50% in chick
Cellular retinoic acid-binding protein 1 (Gallus gallus), sequence (P40220 whole entry): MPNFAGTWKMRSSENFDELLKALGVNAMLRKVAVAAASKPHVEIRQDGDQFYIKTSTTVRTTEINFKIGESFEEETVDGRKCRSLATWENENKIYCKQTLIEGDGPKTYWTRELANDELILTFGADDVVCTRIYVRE
Summary of the method: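 Chick embryo skin CRABP (12–13-day), with albumin removed on Affi-Gel Blue. Eluates (1 mg protein/0.4 mL) were incubated with saturable [³H]-all-trans-retinoic acid ± 1-, 5-, 10- or 25-fold molar excess of unlabeled retinoid. Free ligand was removed with dextran-coated charcoal, followed by filtration and counting of bound radioactivity. Nonspecific binding was defined with 25-fold excess of retinoic acid. ID50 from semilog plots.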

Oryctolagus cuniculus [11] = species on record: Oryctolagus cuniculus; assay: Percentage inhibition of Transglutaminase activity in rabbit at 0.1 nM.; parameters: scale not given: the % may be the effect or the level left; summary of the method: as §2
[12] = as §3; format: functional; parameters: scale not given: the % may be the effect or the level left; summary of the method: as §4
[13] = target: Cellular retinoic acid-binding protein 1 (Gallus gallus) (UniProt P40220)

Transglutaminase activity (% of control) (Oryctolagus cuniculus [2]) | Control [3] | ID50 [4] | IC50 [6] | ID50 [10] | Control (Oryctolagus cuniculus [11]) | ID50 [13] | Compound | Control (Oryctolagus cuniculus [1]) | EC50 (F9 [5]) | Control (Oryctolagus cuniculus [7]) | Cholesterol sulfate synthesis (% of control) (Oryctolagus cuniculus [8]) | EC50 (F9 [9]) | Control [12]
1% | 100% | 0.03 nM | 0.002 nM | 800 nM |  |  | C/C(=C\c1ccc(C(=O)O)cc1)c1ccc2c(c1)C(C)(C)CCC2(C)C | 1% | 1.5 nM | <1% | 6% | 0.08 nM | 
23% |  | 3.2 nM | > 0.1 nM | 4800 nM | 130% |  | CC1(C)CCC(C)(C)c2cc(C3C[C@H]3c3ccc(C(=O)O)cc3)ccc21 (stereo not given in full) | 2% | 90 nM | <1% | 73% | 2 nM | 
5% | 27% | 0.03 nM | 0.007 nM | 1000 nM | 10% |  | C/C(=C\c1ccc2c(c1)C(C)(C)CCC2(C)C)c1ccc(C(=O)O)cc1 | 1% | 1.5 nM | 0% | 2% | 0.7 nM | 
14% |  | 0.07 nM | 0.01 nM | 800 nM | 12% |  | CC1(C)CCC(C)(C)c2cc3cc(-c4ccc(C(=O)O)cc4)ccc3cc21 | 2% | 0.2 nM | <1% | 13% | 0.3 nM | 

Further lines, the compound ahead of its results:

Compound | Transglutaminase activity (% of control) (Oryctolagus cuniculus [2]) | Control [3] | ID50 [4] | IC50 [6] | ID50 [10] | Control (Oryctolagus cuniculus [11]) | ID50 [13] | Control (Oryctolagus cuniculus [1]) | EC50 (F9 [5]) | Control (Oryctolagus cuniculus [7]) | Cholesterol sulfate synthesis (% of control) (Oryctolagus cuniculus [8]) | EC50 (F9 [9]) | Control [12]
CC1(C)CCC(C)(C)c2cc(-c3ccc4cc(C(=O)O)ccc4c3)ccc21 | 9% | 91% | 2.2 nM | 0.003 nM | 1600 nM |  |  | 2% | 31 nM | <1% | 15% | 1 nM | 
C/C(=C(/C)c1ccc2c(c1)C(C)(C)CCC2(C)C)c1ccc(C(=O)O)cc1 | 68% |  | 142 nM | > 10 nM | 1000 nM |  |  | 33% | > 100 nM | 100% | 73% | > 10 nM | 
Cc1cc2c(cc1-c1ccc3cc(C(=O)O)ccc3c1)C(C)(C)CCC2(C)C | 11% |  | 0.4 nM | 0.02 nM | 4800 nM | 37% |  | 2% | > 100 nM | <1% | 12% | 0.5 nM | 
Cc1c(-c2ccc3c(c2)C(C)(C)CCC3(C)C)ccc2cc(C(=O)O)ccc12 | 47% |  | 66 nM | 0.08 nM | 15000 nM | 114% |  | 14% | > 5000 nM | 5% | 187% | 3 nM | 
CC1=C(/C=C/C(C)=C/C=C/C(C)=C/C(=O)O)C(C)(C)CCC1 [TRETINOIN] | 15% |  | 0.04 nM | 0.01 nM |  |  | 1000 nM | 5% | 1.5 nM | <1% | 100% | 0.1 nM | 91%
